Here are results for 20 compounds from ChEMBL document CHEMBL1914304 (J Med Chem, 2011).

In series [1] the test system is Raji. Put plainly: Cytotoxicity against human Raji cells after 72 hrs by luminescence assay. The class given is cell-based.
The subject of series [2] is HEK293. The series can be described thus: Cytotoxicity against human HEK293 cells after 72 hrs by luminescence assay. The class given is cell-based. The settings on record: hek293, 72 h.
Series [3] deals with BJ. Put plainly: Cytotoxicity against human BJ cells after 72 hrs by luminescence assay. It counts as cell-based.
The test system of series [4] is HepG2. The series can be described thus: Cytotoxicity against human HepG2 cells after 72 hrs by luminescence assay. The class given is cell-based. The settings on record: hepg2, 72 h.
Series [5] is described as follows: Selectivity ratio of EC50 for human HepG2 cells to EC50 for Plasmodium falciparum.
Series [6] addresses T1, Sodium channel protein type 5 subunit alpha (Homo sapiens, UniProt Q14524). The series can be described thus: Inhibition of human cloned Nav1.5 channel expressed in chinese hamster CHO cells assessed as phasic inhibition after 5 mins by patch clamp assay. It counts as cell-based. (In patch-clamp work, channel activity is measured electrically.)
The subject of series [7] is Plasma. The series can be described thus: Metabolic stability in mouse plasma over 24 hrs. It counts as ADME, cell-free.
Series [8] concerns the target Sulfonylurea receptor 2, Kir6.2 (Homo sapiens, UniProt O60706+Q14654). The series can be described thus: Inhibition of human kir6.2/SUR2A ion channel coexpressed in human HEK293 cells after 5 mins by patch clamp assay. It counts as cell-based. An outline of the steps: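 Human KCNJ11 (Kir6.2) and SUR2A were co-expressed in HEK293 cells to give the ATP-sensitive current IKATP. The assay was run at room temperature by automated parallel patch clamp, with dose-response at 0.2, 0.6, 1.6 and 5 µM. Exposure was 5 min per concentration, with each concentration in two cells (n ≥ 2).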

The nature of series [9]: Chemical stability in simulated gastric fluid at pH 5 over 24 hrs. It counts as physicochemical. The settings on record: simulated gi fluid, pH 5, 24 h.
Series [10] in a line: Chemical stability in simulated gastric fluid at pH 2 over 24 hrs. It counts as physicochemical. The settings on record: simulated gi fluid, pH 2, 24 h.
Series [11] can be described thus: Solubility of the compound in phosphate buffered saline by UV spectrophotometry. The class given is physicochemical.
Series [12] deals with T1, Sodium channel protein type 5 subunit alpha. Put plainly: Inhibition of human cloned Nav1.5 channel expressed in chinese hamster CHO cells assessed as tonic inhibition after 5 mins by patch clamp assay. It counts as cell-based.
Series [13] deals with Voltage-gated inwardly rectifying potassium channel KCNH2 (Homo sapiens, UniProt Q12809). The series can be described thus: Inhibition of human cloned ERG channel expressed in chinese hamster CHO cells after 5 mins by patch clamp assay. It counts as cell-based.
Sequence of Voltage-gated inwardly rectifying potassium channel KCNH2 (Q12809 whole entry): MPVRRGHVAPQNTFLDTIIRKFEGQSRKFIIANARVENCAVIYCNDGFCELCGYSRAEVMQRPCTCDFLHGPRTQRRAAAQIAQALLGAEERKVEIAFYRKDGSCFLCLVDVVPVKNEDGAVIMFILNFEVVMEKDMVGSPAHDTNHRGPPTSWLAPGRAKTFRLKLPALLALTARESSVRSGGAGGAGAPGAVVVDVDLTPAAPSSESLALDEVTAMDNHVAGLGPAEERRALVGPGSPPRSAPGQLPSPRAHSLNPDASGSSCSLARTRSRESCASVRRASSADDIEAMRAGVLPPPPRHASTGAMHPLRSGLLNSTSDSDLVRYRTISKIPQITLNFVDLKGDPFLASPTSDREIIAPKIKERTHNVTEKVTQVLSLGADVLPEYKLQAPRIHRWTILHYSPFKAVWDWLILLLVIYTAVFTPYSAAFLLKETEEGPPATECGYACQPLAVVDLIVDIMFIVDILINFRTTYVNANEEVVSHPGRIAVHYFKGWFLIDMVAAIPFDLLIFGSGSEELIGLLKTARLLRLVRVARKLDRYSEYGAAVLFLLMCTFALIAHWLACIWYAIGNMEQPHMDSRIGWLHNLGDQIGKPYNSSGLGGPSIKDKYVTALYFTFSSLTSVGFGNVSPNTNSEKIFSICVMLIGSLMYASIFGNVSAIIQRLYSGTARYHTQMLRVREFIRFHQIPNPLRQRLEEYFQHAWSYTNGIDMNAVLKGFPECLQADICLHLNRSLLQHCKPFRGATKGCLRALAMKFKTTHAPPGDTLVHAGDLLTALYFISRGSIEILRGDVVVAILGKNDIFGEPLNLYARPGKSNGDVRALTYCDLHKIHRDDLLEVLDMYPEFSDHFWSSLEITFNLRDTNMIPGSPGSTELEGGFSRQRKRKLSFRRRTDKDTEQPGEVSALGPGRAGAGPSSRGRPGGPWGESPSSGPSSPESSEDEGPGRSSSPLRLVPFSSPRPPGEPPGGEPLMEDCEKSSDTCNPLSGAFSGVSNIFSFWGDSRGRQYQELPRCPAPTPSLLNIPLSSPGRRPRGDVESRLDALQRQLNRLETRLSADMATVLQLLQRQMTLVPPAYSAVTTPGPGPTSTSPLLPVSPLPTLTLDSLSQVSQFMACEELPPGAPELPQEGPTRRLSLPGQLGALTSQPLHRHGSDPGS
Series [14] has as its system Plasmodium falciparum. Put plainly: Antimalarial activity against erythrocytic stage of chloroquine-resistant Plasmodium falciparum K1 after 72 hrs by spectrophotometry. The class given is functional, organism-based. The settings on record: K1, 72 h.
Series [15] concerns hERG. Put plainly: Therapeutic index, ratio of IC50 for human ERG expressed in CHO cells to EC50 for chloroquine-resistant Plasmodium falciparum K1. It counts as cell-based. The settings on record: hamster, CHO cells expressing human ERG; read-out: Ratio IC50/EC50.
In series [16] the test system is Plasmodium falciparum. Put plainly: Antimalarial activity against erythrocytic stage of chloroquine-sensitive Plasmodium falciparum 3D7 after 72 hrs by spectrophotometry. The class given is functional, organism-based. The settings on record: 3D7, 72 h.

T1 sequence (Q14524 whole entry): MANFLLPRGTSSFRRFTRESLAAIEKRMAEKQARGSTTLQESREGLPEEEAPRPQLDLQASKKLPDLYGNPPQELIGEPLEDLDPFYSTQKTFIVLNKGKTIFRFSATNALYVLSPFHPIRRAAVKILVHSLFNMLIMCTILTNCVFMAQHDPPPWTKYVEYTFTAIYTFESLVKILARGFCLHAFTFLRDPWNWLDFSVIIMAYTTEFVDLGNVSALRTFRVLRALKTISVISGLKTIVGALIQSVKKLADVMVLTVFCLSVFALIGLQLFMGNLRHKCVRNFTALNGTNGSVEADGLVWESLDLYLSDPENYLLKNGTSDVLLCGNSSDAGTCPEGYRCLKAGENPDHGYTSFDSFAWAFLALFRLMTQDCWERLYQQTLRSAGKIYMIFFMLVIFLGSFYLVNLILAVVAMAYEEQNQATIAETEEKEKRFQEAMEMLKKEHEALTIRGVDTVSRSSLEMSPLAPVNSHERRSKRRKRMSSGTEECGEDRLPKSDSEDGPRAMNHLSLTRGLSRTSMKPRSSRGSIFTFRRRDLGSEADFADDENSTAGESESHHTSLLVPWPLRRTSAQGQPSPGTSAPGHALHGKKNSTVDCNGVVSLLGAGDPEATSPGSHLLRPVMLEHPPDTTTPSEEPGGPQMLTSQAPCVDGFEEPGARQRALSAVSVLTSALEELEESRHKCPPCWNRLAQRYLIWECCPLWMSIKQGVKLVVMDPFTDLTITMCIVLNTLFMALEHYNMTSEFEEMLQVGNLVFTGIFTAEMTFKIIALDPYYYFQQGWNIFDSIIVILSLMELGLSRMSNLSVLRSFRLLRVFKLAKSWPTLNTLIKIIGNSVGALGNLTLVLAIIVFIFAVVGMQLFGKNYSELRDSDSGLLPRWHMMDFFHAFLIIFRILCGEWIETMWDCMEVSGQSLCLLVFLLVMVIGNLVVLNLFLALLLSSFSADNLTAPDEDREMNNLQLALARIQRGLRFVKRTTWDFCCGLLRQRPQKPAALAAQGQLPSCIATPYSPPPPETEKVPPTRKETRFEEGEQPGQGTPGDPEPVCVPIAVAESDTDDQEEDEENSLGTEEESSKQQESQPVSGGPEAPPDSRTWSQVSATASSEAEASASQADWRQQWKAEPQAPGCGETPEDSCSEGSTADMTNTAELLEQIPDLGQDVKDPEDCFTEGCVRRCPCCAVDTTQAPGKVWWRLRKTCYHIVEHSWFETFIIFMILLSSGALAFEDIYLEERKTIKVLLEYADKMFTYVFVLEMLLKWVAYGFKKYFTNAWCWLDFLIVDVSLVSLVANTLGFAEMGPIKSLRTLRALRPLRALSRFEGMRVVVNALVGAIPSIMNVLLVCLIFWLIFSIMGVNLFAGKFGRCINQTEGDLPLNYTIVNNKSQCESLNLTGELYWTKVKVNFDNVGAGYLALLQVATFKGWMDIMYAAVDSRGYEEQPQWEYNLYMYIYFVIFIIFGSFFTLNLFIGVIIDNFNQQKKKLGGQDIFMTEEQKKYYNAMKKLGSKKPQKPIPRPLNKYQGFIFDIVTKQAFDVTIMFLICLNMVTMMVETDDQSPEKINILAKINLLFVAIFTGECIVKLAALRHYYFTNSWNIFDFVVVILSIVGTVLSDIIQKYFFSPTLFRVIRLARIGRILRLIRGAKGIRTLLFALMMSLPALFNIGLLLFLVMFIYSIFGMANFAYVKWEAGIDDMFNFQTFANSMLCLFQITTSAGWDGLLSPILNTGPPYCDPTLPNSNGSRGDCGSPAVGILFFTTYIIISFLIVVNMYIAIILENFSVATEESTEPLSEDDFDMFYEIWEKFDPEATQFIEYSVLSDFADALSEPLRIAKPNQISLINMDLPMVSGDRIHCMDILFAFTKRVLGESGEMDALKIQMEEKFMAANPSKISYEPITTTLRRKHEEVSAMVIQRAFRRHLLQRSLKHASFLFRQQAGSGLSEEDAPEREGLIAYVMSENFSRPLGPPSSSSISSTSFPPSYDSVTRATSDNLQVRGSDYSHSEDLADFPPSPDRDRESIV
Sequence of Sulfonylurea receptor 2, Kir6.2 (Q14654 whole entry): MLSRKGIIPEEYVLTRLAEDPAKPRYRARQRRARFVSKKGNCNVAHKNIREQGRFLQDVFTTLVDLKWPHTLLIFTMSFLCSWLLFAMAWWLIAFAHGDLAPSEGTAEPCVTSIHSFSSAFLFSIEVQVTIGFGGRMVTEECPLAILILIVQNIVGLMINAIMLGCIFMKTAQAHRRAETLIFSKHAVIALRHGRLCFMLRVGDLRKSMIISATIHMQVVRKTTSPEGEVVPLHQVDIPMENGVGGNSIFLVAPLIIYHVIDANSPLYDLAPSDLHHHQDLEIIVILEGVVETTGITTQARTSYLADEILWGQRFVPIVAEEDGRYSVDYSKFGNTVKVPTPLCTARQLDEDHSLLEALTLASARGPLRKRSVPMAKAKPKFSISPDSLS
Sequence of Sulfonylurea receptor 2, Kir6.2 (O60706 whole entry): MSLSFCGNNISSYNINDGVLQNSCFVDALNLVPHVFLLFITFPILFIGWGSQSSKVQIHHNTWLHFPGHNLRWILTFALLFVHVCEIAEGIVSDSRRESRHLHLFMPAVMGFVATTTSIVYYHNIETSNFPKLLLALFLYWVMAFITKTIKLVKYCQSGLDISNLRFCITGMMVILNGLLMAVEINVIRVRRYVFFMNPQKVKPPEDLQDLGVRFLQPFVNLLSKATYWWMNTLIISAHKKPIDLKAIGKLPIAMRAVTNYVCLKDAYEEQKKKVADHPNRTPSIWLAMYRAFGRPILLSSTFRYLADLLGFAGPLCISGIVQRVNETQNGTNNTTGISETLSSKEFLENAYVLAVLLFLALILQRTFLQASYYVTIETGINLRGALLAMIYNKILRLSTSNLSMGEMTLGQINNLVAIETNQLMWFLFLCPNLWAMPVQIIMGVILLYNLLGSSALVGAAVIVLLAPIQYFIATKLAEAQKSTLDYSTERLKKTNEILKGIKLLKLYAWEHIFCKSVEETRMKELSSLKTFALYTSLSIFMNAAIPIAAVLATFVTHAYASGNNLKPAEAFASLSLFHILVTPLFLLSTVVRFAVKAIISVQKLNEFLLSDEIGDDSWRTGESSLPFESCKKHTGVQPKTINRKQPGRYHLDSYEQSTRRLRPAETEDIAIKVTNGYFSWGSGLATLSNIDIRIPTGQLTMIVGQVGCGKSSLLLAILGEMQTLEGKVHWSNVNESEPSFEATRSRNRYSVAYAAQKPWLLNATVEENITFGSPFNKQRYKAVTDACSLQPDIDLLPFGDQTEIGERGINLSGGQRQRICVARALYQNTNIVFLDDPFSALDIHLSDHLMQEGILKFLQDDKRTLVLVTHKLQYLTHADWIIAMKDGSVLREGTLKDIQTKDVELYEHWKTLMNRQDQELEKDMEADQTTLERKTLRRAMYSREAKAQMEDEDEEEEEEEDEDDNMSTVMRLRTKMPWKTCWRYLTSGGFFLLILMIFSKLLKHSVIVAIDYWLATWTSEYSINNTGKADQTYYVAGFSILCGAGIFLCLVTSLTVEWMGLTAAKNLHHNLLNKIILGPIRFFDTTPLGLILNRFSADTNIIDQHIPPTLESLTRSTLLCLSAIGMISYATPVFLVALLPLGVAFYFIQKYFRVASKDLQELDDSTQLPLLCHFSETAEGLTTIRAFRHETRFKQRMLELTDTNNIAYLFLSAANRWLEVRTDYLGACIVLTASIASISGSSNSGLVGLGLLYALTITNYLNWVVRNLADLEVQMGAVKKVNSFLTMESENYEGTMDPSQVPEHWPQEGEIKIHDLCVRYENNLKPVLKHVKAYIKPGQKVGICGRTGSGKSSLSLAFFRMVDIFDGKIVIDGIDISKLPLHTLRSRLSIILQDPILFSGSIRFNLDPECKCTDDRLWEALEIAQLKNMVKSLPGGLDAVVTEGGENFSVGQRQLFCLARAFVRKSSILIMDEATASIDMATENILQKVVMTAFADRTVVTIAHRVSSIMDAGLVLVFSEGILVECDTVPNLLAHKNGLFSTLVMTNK

Regarding `CC(C)(C)NCC(O)COc1ccccc1C(=O)CCc1ccccc1.Cl` (racemic), the Activity result in series [1], in [2], in [3] and in [4] was “Non-toxic” throughout. The selectivity ratio in [5] was above 10.
Consider `Cl.O=C(CCc1ccccc1)c1ccccc1OCC1CO1` (racemic), for which the Activity entry in [1], in [2], in [3] and in [4] was “Non-toxic” each time. In series [5], the selectivity ratio is above 10.
In the case of `Cl.O=C(CCc1ccccc1)c1cc(F)ccc1OCC1CO1` (racemic), the Activity result in series [1], in series [2], in [3] and in [4] was “Non-toxic” each time. Besides, the selectivity ratio in series [5] was above 10.
In the case of `Cl.O=C(CCc1ccc(F)cc1)c1ccccc1OCC1CO1` (racemic), the Activity entry in series [1], in series [2], in series [3] and in [4] was “Non-toxic” throughout. Moreover, the selectivity ratio in series [5] was above 10.
Regarding `Cl.O=C(CCc1ccc(F)cc1)c1cc(F)ccc1OCC1CO1` (racemic), the Activity result in [1], in series [2], in series [3] and in series [4] was “Non-toxic” throughout. Moreover, the selectivity ratio in series [5] was above 10.
Consider `Cl.O=C(CCc1ccccc1)c1ccccc1OCC(O)CNCc1ccccc1` (racemic), for which the Activity result in [1], in series [2], in [3] and in [4] was “Non-toxic” throughout. In series [5], the selectivity ratio was above 10.
Regarding `Cl.O=C(CCc1ccccc1)c1ccccc1OCC(O)CN(Cc1ccccc1)c1ccccc1` (racemic), the Activity result in [1], in series [2], in series [3] and in series [4] was “Non-toxic” in each case. Moreover, the selectivity ratio in [5] is above 10.
Take `Cc1cccc(N(CC(O)COc2ccccc2C(=O)CCc2ccccc2)c2ccccc2)c1.Cl` (racemic): the Activity entry in series [1], in series [2], in series [3] and in series [4] was “Non-toxic” each time. Further, the selectivity ratio in series [5] was above 10.
On to `CN(CCc1ccccc1)CC(O)COc1ccccc1C(=O)CCc1ccccc1.Cl` (racemic), for which the Activity entry in series [1], in series [2], in [3] and in series [4] was “Non-toxic” each time. Further, the selectivity ratio in series [5] is above 10.
Take `CCN(CC)CC(O)COc1ccccc1C(=O)CCc1ccccc1.Cl` (racemic): the Activity entry in series [1], in series [2], in [3] and in series [4] was “Non-toxic” throughout. In addition, the selectivity ratio in series [5] is above 10.
Regarding `CCCN(CCC)CC(O)COc1ccccc1C(=O)CCc1ccccc1.Cl` (racemic), the Activity result in series [1], in series [2], in [3] and in series [4] was “Non-toxic” throughout. Moreover, the selectivity ratio in series [5] is above 10.
Consider `CCCCN(CCCC)CC(O)COc1ccccc1C(=O)CCc1ccccc1.Cl` (racemic), for which the Activity result in [1], in series [2], in series [3] and in series [4] was “Non-toxic” in each case. Moreover, the selectivity ratio in [5] is above 10.
With `CC(C)N(CC(O)COc1ccccc1C(=O)CCc1ccccc1)c1ccccc1.Cl` (racemic), the Activity result in series [1], in series [2], in [3] and in series [4] was “Non-toxic” each time. Further, the selectivity ratio in [5] was above 10.
`Cl.O=C(CCc1ccccc1)c1ccccc1OCC(O)CN(C1CCCCC1)C1CCCCC1` (racemic): the Activity entry in [1], in series [2], in series [3] and in series [4] was “Non-toxic” throughout. Moreover, in series [5], the selectivity ratio is above 10.
For `Cl.O=C(CCc1ccc(F)cc1)c1ccccc1OCC(O)CNCc1ccccc1` (racemic), the Activity result in [1], in [2], in series [3] and in series [4] was “Non-toxic” in each case. In series [5], the selectivity ratio is above 10.
As usually defined, the IC50 is the concentration that gives 50% inhibition. One may read the solubility as the concentration that dissolves in the medium under given conditions. Read a low solubility as a poorly soluble substance. Regarding `Cl.O=C(CCc1ccccc1)c1ccccc1OCC(O)CN1CCC(c2ccccc2)CC1` (racemic), the Activity entry in series [1], in [2], in [3] and in [4] was “Non-toxic” in each case. The IC50 in series [6], in [8] and in [12] was above 5 µM each time. The Stability entry in series [7], in series [9] and in series [10] was “Stable” in each case. This compound also displayed a solubility in series [11] of 7.27 µM.
With `Cc1ccc(N2CCN(CC(O)COc3ccccc3C(=O)CCc3ccccc3)CC2)cc1.Cl` (racemic), the Activity result in [1], in [2], in series [3] and in series [4] was “Non-toxic” each time. The IC50 was above 5 µM in [6], above 5 µM in series [8], above 5 µM in series [12] and 4.31 µM in series [13].
A word on the EC50: it is the midpoint of the concentration-response curve. A high value points to a need for much substance. As for `Cl.O=C(CCc1ccccc1)c1ccccc1OCC(O)CN1CCN(C(c2ccccc2)c2ccccc2)CC1` (racemic), the EC50 in [14] came to 0.1 µM; in [16], 0.06 µM. In addition, the Activity result in series [1], in series [2], in series [3] and in series [4] was “Non-toxic” throughout. In addition, the Stability result in series [7], in series [9] and in [10] was “Stable” each time. In addition, the selectivity ratio in series [15] is 26; in series [5], above 10. For the same compound, the concentration in solution in [11] (solubility) came to 0.2 µM. In series [13], this compound returned an IC50 of 2.6 µM.
Consider `Cl.O=C(CCc1ccc(F)cc1)c1ccccc1OCC(O)CN1CCN(C(c2ccccc2)c2ccccc2)CC1` (racemic), for which the EC50 in series [14] and in [16] was below 0.1 µM each time. For the same compound, the Activity entry in series [1], in series [2], in series [3] and in series [4] was “Non-toxic” throughout. Also, the selectivity ratio in series [5] was above 10.
Consider `Cl.O=C(CCc1ccccc1)c1cc(F)ccc1OCC(O)CN1CCN(C(c2ccccc2)c2ccccc2)CC1` (racemic), for which the Activity entry in series [1], in series [2], in [3] and in series [4] was “Non-toxic” each time. The IC50 in series [6], in [8] and in series [12] was above 5 µM each time. The Stability entry in series [7], in series [9] and in series [10] was “Stable” each time. Moreover, the concentration in solution in [11] (solubility) was 0.11 µM.
